Results reported in ChEMBL document CHEMBL1649283, “In vitro activities of piperaquine, lumefantrine, and dihydroartemisinin in Kenyan Plasmodium falciparum isolates and polymorphisms in pfcrt and pfmdr1” (Antimicrob Agents Chemother, 2009).

Key:
Format in all cases: functional, organism-based
[1] = tested on: Plasmodium falciparum; test: Antiplasmodial activity against Plasmodium falciparum harboring mutant pfcrt-76 gene after 18 hrs by [3H]hypoxanthine incorporation assay
Method in brief: (§1)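 Kenyan field isolates, culture-adapted in long term (some cryopreserved first), grown in RPMI 1640 with 15% human serum, HEPES, bicarbonate, glutamine and pABA. Genotyped at pfcrt 76 and pfmdr1 86 from dried blood spots. Threefold dilutions; 0.5% parasitemia, 1.5% hematocrit; 66 h at 37°C in 5% O2/5% CO2/90% N2, then [3H]hypoxanthine for 18 h. IC50 by nonlinear regression; each isolate measured twice.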

[2] = tested on: Plasmodium falciparum; test: Antiplasmodial activity against multidrug-resistant Plasmodium falciparum […] after 18 hrs by [3H]hypoxanthine incorporation assay
Method in brief: (§2)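 Reference strains (multidrug-resistant V1S, drug-sensitive 3D7) in RPMI 1640 with 15% human serum. Threefold drug dilutions; 0.5% parasitemia, 1.5% hematocrit; 66 h at 37°C under 5% O2/5% CO2/90% N2, then [3H]hypoxanthine added for 18 h, freeze-thaw lysis, counting. IC50 by nonlinear regression of dose-response; four determinations per strain.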

[3] = tested on: Plasmodium falciparum; test: Antiplasmodial activity against Plasmodium falciparum clinical isolate after 18 hrs by [3H]hypoxanthine incorporation assay; method in brief: as §1
[4] = tested on: Plasmodium falciparum; test: Antiplasmodial activity against Plasmodium falciparum harboring mutant pfmdr-1-86 gene after 18 hrs by [3H]hypoxanthine incorporation assay; method in brief: as §1
[5] = tested on: Plasmodium falciparum; test: Antiplasmodial activity against Plasmodium falciparum harboring wild type pfmdr-1-86 gene after 18 hrs by [3H]hypoxanthine incorporation assay; method in brief: as §1
[6] = tested on: Plasmodium falciparum; test: Antiplasmodial activity against multidrug-sensitive Plasmodium falciparum 3D7 after 18 hrs by [3H]hypoxanthine incorporation assay; method in brief: as §2
[7] = tested on: Plasmodium falciparum; test: Antiplasmodial activity against Plasmodium falciparum harboring wild type pfcrt-76 gene after 18 hrs by [3H]hypoxanthine incorporation assay; method in brief: as §1
[8] = tested on: Plasmodium falciparum; test: Antiplasmodial activity against Plasmodium falciparum harboring mutant pfcrt-76 and mutant pfmdr-1-86 gene after 18 hrs by [3H]hypoxanthine incorporation assay; method in brief: as §1
[9] = tested on: Plasmodium falciparum; test: Antiplasmodial activity against Plasmodium falciparum harboring wild type and mutant pfmdr-1-86 gene after 18 hrs by [3H]hypoxanthine incorporation assay; method in brief: as §1
[10] = tested on: Plasmodium falciparum; test: Antiplasmodial activity against Plasmodium falciparum harboring mutant pfcrt-76 and wild type pfmdr-1-86 gene after 18 hrs by [3H]hypoxanthine incorporation assay; method in brief: as §1
[11] = tested on: Plasmodium falciparum; test: Antiplasmodial activity against Plasmodium falciparum harboring wild type pfcrt-76 and wild type pfmdr-1-86 gene after 18 hrs by [3H]hypoxanthine incorporation assay; method in brief: as §1
[12] = tested on: Plasmodium falciparum; test: Antiplasmodial activity against Plasmodium falciparum harboring wild type pfcrt-76 and mutant pfmdr-1-86 gene after 18 hrs by [3H]hypoxanthine incorporation assay; method in brief: as §1
[13] = tested on: Plasmodium falciparum; test: Antiplasmodial activity against Plasmodium falciparum harboring wild type and mutant pfcrt-76 gene after 18 hrs by [3H]hypoxanthine incorporation assay; method in brief: as §1

Structure (SMILES) | IC50 [1] [nM] | IC50 [2] [nM] | IC50 [3] [nM] | IC50 [4] [nM] | IC50 [5] [nM] | IC50 [6] [nM] | IC50 [7] [nM] | IC50 [8] [nM] | IC50 [9] [nM] | IC50 [10] [nM] | IC50 [11] [nM] | IC50 [12] [nM] | IC50 [13] [nM]
C[C@H]1[C@@H](O)O[C@@H]2O[C@@]3(C)CC[C@H]4[C@H](C)CC[C@@H]1[C@@]24OO3 [ARTENIMOL] | < 25 | 2 | 2 | 2 | 3 | 2 |  |  |  |  |  |  | 
Clc1ccc2c(N3CCN(CCCN4CCN(c5ccnc6cc(Cl)ccc56)CC4)CC3)ccnc2c1 [PIPERAQUINE] | 38 | 42 | 32 |  |  | 27 | 35 |  |  |  |  |  | 
CCCCN(CCCC)CC(O)c1cc(Cl)cc2c1-c1ccc(Cl)cc1/C2=C/c1ccc(Cl)cc1 (configuration not stated) [LUMEFANTRINE] | 43 | 24 | 50 | 43 | 124 | 96 |  | 31 | 57 | 99 | 173 | 63 | 67
CCN(CC)CCCC(C)Nc1ccnc2cc(Cl)ccc12 (configuration not stated) [CHLOROQUINE] | 57 |  |  |  |  |  |  | 72 |  | 54 |  |  | 21
